Assay [1] deals with MAP kinase-activated protein kinase 2 (Homo sapiens, UniProt P49137). The assay is described as follows: Inhibition of MAPKAPK2 at 30 uM by microfluidic mobility shift assay. The gist of the method: (§1)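 Single-concentration screen, singlicate, 30 uM final (diluted from 1 mM DMSO solutions), fluorescently tagged peptide substrate appropriate to each kinase, ATP at apparent Km for each protein. Phosphorylated and unphosphorylated peptides separated electrophoretically; conversion is the phosphorylated peak area over the sum of both peaks. No-inhibitor and no-ATP controls; H89 reference on each plate.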
Sequence of MAP kinase-activated protein kinase 2 (P49137 whole entry, looked up): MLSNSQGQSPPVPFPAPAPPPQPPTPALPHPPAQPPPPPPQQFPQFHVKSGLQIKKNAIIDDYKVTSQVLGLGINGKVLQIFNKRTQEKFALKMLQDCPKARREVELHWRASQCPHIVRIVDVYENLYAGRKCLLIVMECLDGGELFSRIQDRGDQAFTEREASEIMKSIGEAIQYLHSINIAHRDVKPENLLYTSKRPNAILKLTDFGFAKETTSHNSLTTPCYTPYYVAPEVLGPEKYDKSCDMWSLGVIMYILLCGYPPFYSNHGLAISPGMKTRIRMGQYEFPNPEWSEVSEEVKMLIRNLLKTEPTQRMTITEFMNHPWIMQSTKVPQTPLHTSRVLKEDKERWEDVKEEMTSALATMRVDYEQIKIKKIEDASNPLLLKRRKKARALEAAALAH

The target in assay [2] is Tyrosine-protein kinase Lyn (Homo sapiens, UniProt P07948). Kind of assay: Inhibition of LYN at 30 uM by microfluidic mobility shift assay. In short, it runs like this: as §1
For assay [3], the target named is Ribosomal protein S6 kinase alpha-1 (Homo sapiens) (UniProt Q15418). The assay is described as follows: Inhibition of RSK1 at 30 uM by microfluidic mobility shift assay. In short, it runs like this: as §1
Sequence of Ribosomal protein S6 kinase alpha-1 (Homo sapiens) (Q15418 whole entry): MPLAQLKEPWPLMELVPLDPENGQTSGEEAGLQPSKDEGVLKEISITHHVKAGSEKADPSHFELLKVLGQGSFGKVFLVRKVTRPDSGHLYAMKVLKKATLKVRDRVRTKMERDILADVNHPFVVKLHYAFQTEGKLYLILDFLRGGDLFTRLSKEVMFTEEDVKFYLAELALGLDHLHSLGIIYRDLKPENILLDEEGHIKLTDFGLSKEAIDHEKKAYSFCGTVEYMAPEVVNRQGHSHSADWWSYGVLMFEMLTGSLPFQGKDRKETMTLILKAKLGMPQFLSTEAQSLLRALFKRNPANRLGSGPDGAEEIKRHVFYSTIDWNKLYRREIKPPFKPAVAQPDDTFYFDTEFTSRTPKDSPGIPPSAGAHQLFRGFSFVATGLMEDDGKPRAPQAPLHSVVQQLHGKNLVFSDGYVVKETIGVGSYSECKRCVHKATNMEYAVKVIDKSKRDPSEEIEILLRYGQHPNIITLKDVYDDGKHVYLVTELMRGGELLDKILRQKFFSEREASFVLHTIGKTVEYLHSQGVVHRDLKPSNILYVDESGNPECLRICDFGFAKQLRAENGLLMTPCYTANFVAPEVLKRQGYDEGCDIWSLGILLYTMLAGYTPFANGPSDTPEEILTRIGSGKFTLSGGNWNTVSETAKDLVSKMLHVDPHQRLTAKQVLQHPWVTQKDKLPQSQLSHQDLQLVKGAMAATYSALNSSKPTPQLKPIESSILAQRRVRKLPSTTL
Assay [4] has as its target Glycogen synthase kinase-3 beta (Homo sapiens) (UniProt P49841). The assay is described as follows: Inhibition of GSK3B at 30 uM by microfluidic mobility shift assay. The gist of the method:
as §1

The target of assay [5] is Mitogen-activated protein kinase 1 (Homo sapiens) (UniProt P28482). Kind of assay: Inhibition of ERK2 at 30 uM by microfluidic mobility shift assay. In short, it runs like this:
as §1

Assay [6] addresses T1, Protein kinase C zeta type (Homo sapiens) (UniProt Q05513).
T1 sequence (whole entry): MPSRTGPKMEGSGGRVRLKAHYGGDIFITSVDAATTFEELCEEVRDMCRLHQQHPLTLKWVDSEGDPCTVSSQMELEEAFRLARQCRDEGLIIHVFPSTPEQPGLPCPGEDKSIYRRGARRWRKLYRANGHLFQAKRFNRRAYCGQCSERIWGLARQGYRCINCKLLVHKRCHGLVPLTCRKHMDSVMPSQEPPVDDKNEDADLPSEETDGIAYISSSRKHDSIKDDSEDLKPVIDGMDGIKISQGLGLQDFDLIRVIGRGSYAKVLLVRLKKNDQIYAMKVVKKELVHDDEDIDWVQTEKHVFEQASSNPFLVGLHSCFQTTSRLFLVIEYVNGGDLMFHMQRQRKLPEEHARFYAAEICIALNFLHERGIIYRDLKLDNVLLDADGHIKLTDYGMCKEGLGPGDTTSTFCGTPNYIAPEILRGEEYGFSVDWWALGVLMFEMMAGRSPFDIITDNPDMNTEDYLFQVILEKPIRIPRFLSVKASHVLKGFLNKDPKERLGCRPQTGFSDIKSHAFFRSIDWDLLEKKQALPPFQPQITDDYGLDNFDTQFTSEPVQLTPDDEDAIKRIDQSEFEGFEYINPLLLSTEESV
The assay is described as follows: Inhibition of PKCz at 30 uM by microfluidic mobility shift assay. The gist of the method:
as §1

Assay [7] deals with Mitogen-activated protein kinase 3 (Homo sapiens) (UniProt P27361). Kind of assay: Inhibition of ERK1 at 30 uM by microfluidic mobility shift assay. In short, it runs like this: as §1
Sequence of Mitogen-activated protein kinase 3 (Homo sapiens) (P27361 whole entry): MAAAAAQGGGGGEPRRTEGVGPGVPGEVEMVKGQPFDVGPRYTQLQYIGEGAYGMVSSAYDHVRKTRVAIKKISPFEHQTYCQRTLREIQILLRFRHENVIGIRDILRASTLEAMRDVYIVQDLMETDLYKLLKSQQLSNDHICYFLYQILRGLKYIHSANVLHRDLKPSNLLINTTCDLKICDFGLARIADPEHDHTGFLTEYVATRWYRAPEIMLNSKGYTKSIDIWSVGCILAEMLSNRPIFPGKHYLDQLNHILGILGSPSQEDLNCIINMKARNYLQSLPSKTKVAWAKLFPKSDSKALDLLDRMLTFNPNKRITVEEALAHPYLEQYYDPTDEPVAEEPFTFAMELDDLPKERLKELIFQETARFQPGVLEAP
The target of assay [8] is Proto-oncogene tyrosine-protein kinase Src (Homo sapiens, UniProt P12931). The assay is described as follows: Inhibition of SRC at 30 uM by microfluidic mobility shift assay. The gist of the method:
as §1

Assay [9] can be described thus: Inhibition of PKA at 30 uM by microfluidic mobility shift assay. In short, it runs like this:
as §1

The target of assay [10] is Tyrosine-protein kinase Fyn (Homo sapiens, UniProt P06241). Kind of assay: Inhibition of FYN at 30 uM by microfluidic mobility shift assay. The gist of the method: as §1
Sequence of Tyrosine-protein kinase Fyn (P06241 2-537 limits assumed): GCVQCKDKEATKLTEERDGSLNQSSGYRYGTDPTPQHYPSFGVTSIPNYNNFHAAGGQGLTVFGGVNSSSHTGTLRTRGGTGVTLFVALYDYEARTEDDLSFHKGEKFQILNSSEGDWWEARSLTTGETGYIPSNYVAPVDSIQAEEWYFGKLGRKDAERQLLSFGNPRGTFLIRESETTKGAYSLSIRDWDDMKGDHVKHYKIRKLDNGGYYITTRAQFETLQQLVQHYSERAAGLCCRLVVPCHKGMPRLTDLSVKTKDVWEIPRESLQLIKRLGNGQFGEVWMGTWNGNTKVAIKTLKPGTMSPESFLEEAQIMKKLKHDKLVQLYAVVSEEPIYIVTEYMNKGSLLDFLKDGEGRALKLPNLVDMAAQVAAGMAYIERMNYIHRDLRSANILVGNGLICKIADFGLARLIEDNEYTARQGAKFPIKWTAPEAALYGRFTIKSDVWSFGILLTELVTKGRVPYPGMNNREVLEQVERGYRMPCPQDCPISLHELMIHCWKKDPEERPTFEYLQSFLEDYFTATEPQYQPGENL
Assay [11] addresses Mitogen-activated protein kinase 14 (Homo sapiens, UniProt Q16539). Kind of assay: Inhibition of p38alpha at 30 uM by microfluidic mobility shift assay. The gist of the method: as §1
The target in assay [12] is Tyrosine-protein kinase ABL1 (Homo sapiens, UniProt P00519). Kind of assay: Inhibition of ABL at 30 uM by microfluidic mobility shift assay. In short, it runs like this:
as §1

The target in assay [13] is RAC-alpha serine/threonine-protein kinase (Homo sapiens) (UniProt P31749). The assay is described as follows: Inhibition of AKT1 at 30 uM by microfluidic mobility shift assay. In short, it runs like this: as §1
The target of assay [14] is Ribosomal protein S6 kinase alpha-5 (Homo sapiens) (UniProt O75582). The assay is described as follows: Inhibition of MSK1 at 30 uM by microfluidic mobility shift assay. The gist of the method:
as §1

Assay [15] has as its target Serine/threonine-protein kinase Chk2 (Homo sapiens, UniProt O96017). Kind of assay: Inhibition of CHK2 at 30 uM by microfluidic mobility shift assay. The gist of the method:
as §1

Assay [16] concerns the target Tyrosine-protein kinase Lck (Homo sapiens, UniProt P06239). The assay is described as follows: Inhibition of LCK at 30 uM by microfluidic mobility shift assay. The gist of the method: as §1
The target of assay [17] is RAC-beta serine/threonine-protein kinase (Homo sapiens) (UniProt P31751). The assay is described as follows: Inhibition of AKT2 at 30 uM by microfluidic mobility shift assay. The gist of the method: as §1
Sequence of RAC-beta serine/threonine-protein kinase (Homo sapiens) (P31751 whole entry): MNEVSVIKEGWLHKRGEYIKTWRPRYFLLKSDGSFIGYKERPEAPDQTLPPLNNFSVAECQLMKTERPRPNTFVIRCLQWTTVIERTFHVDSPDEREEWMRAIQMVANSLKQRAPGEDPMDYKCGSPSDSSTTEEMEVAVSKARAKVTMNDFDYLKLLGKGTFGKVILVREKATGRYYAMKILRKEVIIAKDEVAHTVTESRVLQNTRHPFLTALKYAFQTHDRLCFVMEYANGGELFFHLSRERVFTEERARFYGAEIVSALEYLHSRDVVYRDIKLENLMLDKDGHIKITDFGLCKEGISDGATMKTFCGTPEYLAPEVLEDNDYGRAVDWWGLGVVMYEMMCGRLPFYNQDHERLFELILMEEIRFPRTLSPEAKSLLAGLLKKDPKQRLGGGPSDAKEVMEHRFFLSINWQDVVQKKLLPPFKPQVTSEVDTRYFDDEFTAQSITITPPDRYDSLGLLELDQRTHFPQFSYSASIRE
Assay [18] has as its target T2, Aurora kinase A (Homo sapiens) (UniProt O14965).
T2 sequence (whole entry): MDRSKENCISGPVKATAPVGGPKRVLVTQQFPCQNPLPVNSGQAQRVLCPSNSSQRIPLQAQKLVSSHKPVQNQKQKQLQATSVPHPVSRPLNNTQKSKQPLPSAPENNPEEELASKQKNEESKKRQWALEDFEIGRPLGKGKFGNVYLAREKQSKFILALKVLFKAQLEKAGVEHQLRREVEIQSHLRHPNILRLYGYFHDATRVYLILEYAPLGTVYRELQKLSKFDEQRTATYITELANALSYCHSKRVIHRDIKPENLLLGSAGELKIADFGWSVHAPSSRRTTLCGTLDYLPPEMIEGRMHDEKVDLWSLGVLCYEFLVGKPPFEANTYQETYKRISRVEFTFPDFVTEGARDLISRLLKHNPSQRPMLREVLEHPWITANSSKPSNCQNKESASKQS
The assay is described as follows: Inhibition of AurA at 30 uM by microfluidic mobility shift assay. The gist of the method: as §1

Sequence of Mitogen-activated protein kinase 14 (Q16539 whole entry): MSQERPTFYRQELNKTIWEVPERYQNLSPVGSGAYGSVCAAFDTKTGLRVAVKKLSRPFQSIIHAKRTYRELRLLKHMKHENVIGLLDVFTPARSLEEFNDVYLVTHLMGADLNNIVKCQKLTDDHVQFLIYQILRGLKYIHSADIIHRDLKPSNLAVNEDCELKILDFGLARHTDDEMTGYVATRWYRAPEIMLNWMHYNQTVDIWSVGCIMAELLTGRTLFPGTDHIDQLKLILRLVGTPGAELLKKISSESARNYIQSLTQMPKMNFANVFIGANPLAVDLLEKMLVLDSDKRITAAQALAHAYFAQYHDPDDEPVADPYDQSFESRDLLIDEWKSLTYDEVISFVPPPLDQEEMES
Sequence of Ribosomal protein S6 kinase alpha-5 (Homo sapiens) (O75582 whole entry, looked up): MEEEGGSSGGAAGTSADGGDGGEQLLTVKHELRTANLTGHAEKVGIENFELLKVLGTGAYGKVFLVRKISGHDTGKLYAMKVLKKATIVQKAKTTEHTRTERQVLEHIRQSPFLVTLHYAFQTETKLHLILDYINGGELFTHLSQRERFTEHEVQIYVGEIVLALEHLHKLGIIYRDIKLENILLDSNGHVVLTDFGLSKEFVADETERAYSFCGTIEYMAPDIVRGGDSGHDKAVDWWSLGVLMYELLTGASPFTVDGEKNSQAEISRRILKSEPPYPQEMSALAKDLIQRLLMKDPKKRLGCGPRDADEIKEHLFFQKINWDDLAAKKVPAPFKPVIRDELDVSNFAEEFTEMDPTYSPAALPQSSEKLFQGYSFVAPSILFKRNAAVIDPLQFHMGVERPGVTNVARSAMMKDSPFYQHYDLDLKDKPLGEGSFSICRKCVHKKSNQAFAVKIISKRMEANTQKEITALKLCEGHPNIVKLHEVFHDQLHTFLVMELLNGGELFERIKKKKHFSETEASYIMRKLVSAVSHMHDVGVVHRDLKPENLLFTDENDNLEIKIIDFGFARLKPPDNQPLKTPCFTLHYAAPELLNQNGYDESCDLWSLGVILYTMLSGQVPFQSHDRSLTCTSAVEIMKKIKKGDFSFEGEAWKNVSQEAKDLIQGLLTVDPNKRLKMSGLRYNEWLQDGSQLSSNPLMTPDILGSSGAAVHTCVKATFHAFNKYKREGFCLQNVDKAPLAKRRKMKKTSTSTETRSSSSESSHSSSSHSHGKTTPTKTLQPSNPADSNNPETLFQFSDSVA
Sequence of Glycogen synthase kinase-3 beta (Homo sapiens) (P49841 whole entry, looked up): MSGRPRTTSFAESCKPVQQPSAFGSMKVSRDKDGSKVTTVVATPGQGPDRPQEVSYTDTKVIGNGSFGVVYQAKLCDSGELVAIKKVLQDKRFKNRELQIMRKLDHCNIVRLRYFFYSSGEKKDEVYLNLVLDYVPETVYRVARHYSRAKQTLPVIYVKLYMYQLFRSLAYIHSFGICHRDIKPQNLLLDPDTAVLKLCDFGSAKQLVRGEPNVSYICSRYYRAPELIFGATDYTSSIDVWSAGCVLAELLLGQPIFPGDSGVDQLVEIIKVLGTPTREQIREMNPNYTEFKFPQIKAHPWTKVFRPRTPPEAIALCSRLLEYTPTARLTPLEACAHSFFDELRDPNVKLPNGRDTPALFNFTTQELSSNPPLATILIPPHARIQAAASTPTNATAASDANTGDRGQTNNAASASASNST
Sequence of Tyrosine-protein kinase Lck (P06239 2-509 limits assumed): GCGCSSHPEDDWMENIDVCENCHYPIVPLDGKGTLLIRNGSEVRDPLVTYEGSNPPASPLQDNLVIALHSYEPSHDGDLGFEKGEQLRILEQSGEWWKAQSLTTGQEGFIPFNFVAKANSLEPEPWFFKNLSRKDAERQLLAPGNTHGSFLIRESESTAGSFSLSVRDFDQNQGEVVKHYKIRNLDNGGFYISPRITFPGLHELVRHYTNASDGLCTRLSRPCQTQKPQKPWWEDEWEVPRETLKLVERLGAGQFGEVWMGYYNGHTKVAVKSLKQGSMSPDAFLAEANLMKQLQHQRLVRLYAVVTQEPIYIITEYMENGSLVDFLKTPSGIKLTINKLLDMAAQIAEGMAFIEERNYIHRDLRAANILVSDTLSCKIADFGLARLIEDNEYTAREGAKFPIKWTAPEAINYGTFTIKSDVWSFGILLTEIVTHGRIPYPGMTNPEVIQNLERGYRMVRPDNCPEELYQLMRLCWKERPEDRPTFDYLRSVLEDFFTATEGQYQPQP
Sequence of Mitogen-activated protein kinase 1 (Homo sapiens) (P28482 whole entry): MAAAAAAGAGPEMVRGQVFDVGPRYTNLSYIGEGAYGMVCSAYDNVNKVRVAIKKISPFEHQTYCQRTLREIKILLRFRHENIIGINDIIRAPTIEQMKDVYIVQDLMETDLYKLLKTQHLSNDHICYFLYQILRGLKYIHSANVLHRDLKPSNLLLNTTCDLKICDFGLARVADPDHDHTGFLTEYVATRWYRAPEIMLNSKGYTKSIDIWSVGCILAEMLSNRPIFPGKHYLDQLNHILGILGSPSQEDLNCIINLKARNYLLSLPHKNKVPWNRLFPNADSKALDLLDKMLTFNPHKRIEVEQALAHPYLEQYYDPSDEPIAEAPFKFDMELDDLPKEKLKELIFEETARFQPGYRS

`CC(=O)Nc1nn(C)c2cc(-c3ccc(N4CCN(C)CC4)cc3)[nH]c(=O)c12`: the inhibition in [1] is 5%; in [2], 8%; in [3], 16%; in assay [4] it was -3%; in [5], 4%; in assay [6], 6%. In addition, the inhibition in assay [7] came out at 3%; in assay [8], 20%; in [9], 3%; in assay [10], 15%; in assay [11], 3%; in assay [12], 20%. Also, the inhibition in [13] was 4%; in [14], 0%; in [15], 3%; in [16], 10%; in assay [17] it was -1%; in assay [18] it was 15%.

Take `Cc1cc2c(c(NS(C)(=O)=O)nn2C)c(=O)[nH]1`: the inhibition was 1% in assay [1]; 1% in [2]; -6% in [3]; 13% in assay [4]; 3% in [5]; 27% in assay [6]. For the same molecule, the inhibition in assay [7] is 0%; in assay [8], -2%; in assay [9], -2%; in assay [10], 11%; in assay [11], 0%; in assay [12], -2%. The inhibition in assay [13] was 1%; in [14], 4%; in [15], -1%; in assay [16], 4%; in assay [17] it was 16%; in [18] it was -8%.

In the case of `CC(=O)Nc1nn(C)c2cc(-c3ccccc3)[nH]c(=O)c12`, the inhibition in [1] turned out to be 9%; in [2], 13%; in [3] it was 4%; in assay [4], 17%; in assay [5], 2%; in assay [6], 28%. The inhibition in assay [7] is 3%; in assay [8] it was 12%; in assay [9] it was -2%; in [10] it was 21%; in assay [11], 5%; in assay [12] it was 10%. In addition, the inhibition was -9% in assay [13]; 3% in assay [14]; 4% in assay [15]; 8% in [16]; 40% in assay [17]; 2% in assay [18].

With `Nc1c2c(=O)[nH]c(-c3ccccn3)cc2nn1-c1ccccc1`, the inhibition in assay [1] was 4%; in assay [2] it was 97%; in assay [3], 6%; in [4] it was 11%; in assay [5] it was 6%; in [6] it was 3%. For the same molecule, the inhibition in [7] amounted to 4%; in assay [8], 98%; in assay [9], 0%; in [10], 96%; in assay [11], 32%; in assay [12], 95%. For the same molecule, the inhibition came out at 4% in [13]; 4% in assay [14]; 3% in [15]; 91% in assay [16]; 8% in assay [17]; 30% in assay [18].

`Nc1n[nH]c2cc(-c3ccc(N4CCOCC4)cc3)[nH]c(=O)c12`: the inhibition in [1] was 55%; in assay [2], 63%; in assay [3] it was 16%; in assay [4] it was 41%; in [5] it was -3%; in [6], -2%. The inhibition in assay [7] worked out at 9%; in assay [8], 74%; in [9], 88%; in assay [10] it was 62%; in assay [11] it was 6%; in assay [12], 61%. Besides, the inhibition was -1% in assay [13]; 39% in assay [14]; 38% in assay [15]; 44% in assay [16]; 7% in assay [17]; 51% in assay [18].

`COc1ccccc1-c1cc2nn(-c3ccccc3)c(N)c2c(=O)[nH]1`: the inhibition was -1% in assay [1]; 86% in assay [2]; 3% in assay [3]; 3% in assay [4]; 13% in assay [5]; 4% in assay [6]. Besides, the inhibition in assay [7] was found to be 21%; in assay [8], 87%; in assay [9], 6%; in assay [10], 77%; in [11] it was 68%; in [12] it was 86%. Further, the inhibition in [13] stood at 15%; in [14], 7%; in [15], 16%; in assay [16], 72%; in assay [17] it was 0%; in assay [18], 7%.

Turning to `Cn1nc(N)c2c(=O)[nH]c(-c3ccccc3)cc21`, the inhibition in [1] is 37%; in assay [2], 22%; in assay [3] it was 8%; in [4], 66%; in [5], 13%; in assay [6], 6%. The inhibition in assay [7] was 19%; in assay [8], 32%; in [9], 7%; in assay [10], 26%; in [11] it was 7%; in [12], 26%. Also, the inhibition is 8% in assay [13]; 9% in assay [14]; 16% in [15]; 22% in assay [16]; 4% in assay [17]; 14% in assay [18].

For the molecule `COc1ccc(-c2cc3nn(-c4ccccc4)c(N)c3c(=O)[nH]2)cc1`, the inhibition in assay [1] came out at 7%; in assay [2], 90%; in assay [3], 4%; in assay [4], 14%; in [5], 3%; in [6], 0%. For the same molecule, the inhibition in assay [7] is 8%; in [8], 89%; in [9], -6%; in assay [10], 88%; in assay [11], 38%; in assay [12], 89%. In addition, the inhibition in assay [13] was 16%; in [14] it was 6%; in assay [15] it was -3%; in [16], 75%; in assay [17] it was 0%; in assay [18], 10%.

The record behind these values is ChEMBL document CHEMBL1811853, “Design and evaluation of 3-aminopyrazolopyridinone kinase inhibitors inspired by the natural product indirubin” (Bioorg Med Chem, 2011).
